# Experimental data from different studies.
# Protocols differ between the studies behind these lines.
# Matrix: plasma
Structure (SMILES),test system,setting,Tmax [h]
O=C(COc1ccc(Cl)cc1)NC12CC(c3nnc([C@H]4C[C@@H](OC(F)(F)F)C4)o3)(C1)C2,human,"oral, 260 mg, multiple doses, once daily, steady state, healthy volunteers",3
N#Cc1cccc(-c2ccc3ncc(-c4cc(F)cc(F)c4)c(N4CCC(N)CC4)c3c2)c1O,male human,"oral, 20 mg, single dose",1.5
COc1ccc2c(c1)CN(C(=O)CCN1CCC(Cc3ccccc3)CC1)CC[S@@+]2[O-],male human,"intravenous, 0.05 mg/kg, healthy volunteers",0
COc1ccc(F)cc1C(=O)NCc1ccc(-c2nn([C@@H](C)C(F)(F)F)c(N)c2C(N)=O)cc1,male human,"oral, 200 mg, single dose",5
CC(C)n1cc(C#N)c2cc(-n3cc(C(=O)O)cn3)ccc21,human,"oral, 200 mg, single dose, fasted, healthy volunteers",4.01
C[C@@H](Oc1ccc(S(C)(=O)=O)cc1C(=O)N1C[C@@H]2C[C@]2(c2cc(C(F)(F)F)on2)C1)C(F)(F)F,human,"oral, 10 mg, single dose, fasted",3.5
OC[C@H]1O[C@@H](c2cc(Cc3ccc(C4CC4)cc3)c(Cl)c3c2CCO3)[C@H](O)[C@@H](O)[C@@H]1O,human,"oral, 0.3 mg, single dose, fed, healthy volunteers",2
CC(=O)N(C)[C@H]1CCN(C(=O)c2cnc3c(c2)C[C@](C)(c2ccc(F)cc2)N3)C1,male human,"oral, 30 mg, multiple doses, once daily, steady state",0.75
Cc1cn([C@H]2C[C@H](N=[N+]=[N-])[C@@H](CO)O2)c(=O)[nH]c1=O,human,"oral, 600 mg, single dose, healthy volunteers",0.62
